# Source: PubChem BioAssay
# Active and inactive are the calls of the source.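 How the source made its calls, unless noted: active means visually confirmed hit in the image check and inhibition above 20%; inconclusive means visually confirmed hit but inhibition not above 20%; inactive means no visual hit in the image check.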
# What was measured:
# [1] = inhibitors of TNFa-induced NFkB p65 translocation, primary screen, imaging, HUVEC, MLSMR starter and 10KST1 sets (AID 438;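 active means inhibition above 20% together with a positive visual image hit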;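 further: compound added about 3h40 before a 20 min TNFalpha stimulation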;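 on inhibition: signal is the nuclear over cytoplasmic p65 intensity ratio per well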); conditions: HUVEC TNFa-induced p65 nuclear translocation; cell count: measured here: nuclei count (cytotoxicity indicator), at 2.08 µM; inhibition: at 2 µM, stronger effect = higher value, 0% TNFa-plus-vehicle, 100% no-TNFa wells
# [2] = inhibitors of mutant huntingtin aggregation, primary screen, imaging, exon1htt(103Q)mCFP cells, high-content imaging (AID 483;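 active means visual image review flags a hit and inhibition of aggregation exceeds 20%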;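 further: compound exposure lasted 3 days before fixation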;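 on nuclei count: percent of the per-plate median nuclei count of sample wells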); conditions: exon1htt(103Q)mCFP cell line, aggregate imaging, at 2 µM; inhibition of aggregation: stronger effect = higher value; nuclei count: measured here: cell count, toxicity
# [3] = inhibitors of E-selectin induction by TNFa, primary screen, imaging, HUVEC, immunofluorescence, MLSMR starter and 10KST1 sets (AID 487); conditions: HUVEC TNFalpha-induced E-selectin immunofluorescence imaging, at 2 µM; inhibition: stronger effect = higher value; nuclei count: measured here: cell number, toxicity;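 on inhibition: signal is fraction of cell area covered by stained E-selectin grains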;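 on nuclei count: 100% = median nuclei count of all wells on the same plate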
# [4] = target: Voltage-gated potassium channel subunit beta-2 (Rattus norvegicus) (UniProt P62483); assay: KvBeta enzyme negative modulators, primary screen, biochemical, NADPH fluorescence (AID 622;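 active means fluorescence slope higher than the sample average by over 3 SD, cut at about -0.22 in these data, passing the limit was not always enough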;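 further: slope of raw intensity against log time taken from 70 to 1610 s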); conditions: recombinant KvBeta, 4-cyanobenzaldehyde reduction, at 10 µM, stronger effect = higher value
# [5] = target: Voltage-gated potassium channel subunit beta-2 (Rattus norvegicus) (UniProt P62483); assay: KvBeta positive modulators, primary screen, biochemical, NADPH fluorescence (AID 623;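 active means NADPH fluorescence slope more negative than the mean of all samples by about 3 SD, 99.7% confidence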;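 further: fluorescence intensity change per second fitted from 20 to 320 s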); conditions: Recombinant KvBeta, NADPH fluorescence decrease slope, 10 min; at 10 µM; stronger effect = lower value
# [6] = target: Muscarinic acetylcholine receptor M4 (Homo sapiens) (UniProt P08173); assay: compounds altering M4/GIRK thallium flux, either direction, primary screen, M4 allosteric agonist project, cell-based, HEK293 M4/GIRK, BTC-AM (AID 625;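 active means fluorescence slope after compound addition differing from the mean of all tested samples at 99.7% confidence, mostly higher but some lower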;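 further: thallium influx through GIRK channels coupled to M4 in HEK293 cells with BTC-AM dye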); conditions: at 10 µM, actives lie on both sides
# In short: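 Material: M4/GIRK1/GIRK2 stable HEK293 cell line. Medium: pH 7.3 thallium assay buffer. Dosing: single compound concentration, 10 µM final. Schedule: 1 h dye loading, 2 min kinetic read. Measured by: kinetic fluorescence with BTC-AM dye. Read-out: post-addition slope, 15–24 s, of baseline-normalized fluorescence. Benchmarks: carbachol and DMSO controls.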
# [7] = inhibitors of Sendai virus-induced IRF3 signaling, primary screen, TLR/RLR signaling modifier project, cell-based, Sendai virus stimulus, luciferase, 10K MLSCN set (AID 602276;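 active means inhibition at or above 50% at 10 µM; inactive means inhibition below 50%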;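 further: firefly luciferase from ISG56 promoter only with Renilla not read in this screen; 0% = Sendai virus plus DMSO and 100% = medium plus DMSO without virus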); conditions: HEK293 RL24 IRF3 luciferase reporter, at 10 µM, stronger effect = higher value
# [8] = inhibitors of poly I:C-induced TLR3 signaling, primary screen, cell-based, poly I:C stimulus, luciferase, 10K MLSCN set (AID 602277;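 active means inhibition of the reporter signal at or above 50%; inactive means inhibition below 50%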); conditions: HEK293-TLR3 RL24 IRF3 luciferase reporter, at 10 µM, stronger effect = higher value
# Sequence of Muscarinic acetylcholine receptor M4 (Homo sapiens) (P08173 whole entry, looked up): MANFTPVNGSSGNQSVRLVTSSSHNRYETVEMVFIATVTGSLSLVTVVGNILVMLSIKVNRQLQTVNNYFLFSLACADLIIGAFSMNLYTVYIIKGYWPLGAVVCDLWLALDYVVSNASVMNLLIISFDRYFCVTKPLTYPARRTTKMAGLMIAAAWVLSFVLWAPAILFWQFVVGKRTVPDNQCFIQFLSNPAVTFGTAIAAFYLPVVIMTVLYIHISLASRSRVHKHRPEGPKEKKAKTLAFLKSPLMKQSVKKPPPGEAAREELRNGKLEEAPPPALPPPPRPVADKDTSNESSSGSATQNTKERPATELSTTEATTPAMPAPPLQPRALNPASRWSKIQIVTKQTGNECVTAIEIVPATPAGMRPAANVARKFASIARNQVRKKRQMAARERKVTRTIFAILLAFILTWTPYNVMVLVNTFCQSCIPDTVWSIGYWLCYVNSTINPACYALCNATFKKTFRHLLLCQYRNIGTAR
# Sequence of Voltage-gated potassium channel subunit beta-2 (Rattus norvegicus) (P62483 whole entry, looked up): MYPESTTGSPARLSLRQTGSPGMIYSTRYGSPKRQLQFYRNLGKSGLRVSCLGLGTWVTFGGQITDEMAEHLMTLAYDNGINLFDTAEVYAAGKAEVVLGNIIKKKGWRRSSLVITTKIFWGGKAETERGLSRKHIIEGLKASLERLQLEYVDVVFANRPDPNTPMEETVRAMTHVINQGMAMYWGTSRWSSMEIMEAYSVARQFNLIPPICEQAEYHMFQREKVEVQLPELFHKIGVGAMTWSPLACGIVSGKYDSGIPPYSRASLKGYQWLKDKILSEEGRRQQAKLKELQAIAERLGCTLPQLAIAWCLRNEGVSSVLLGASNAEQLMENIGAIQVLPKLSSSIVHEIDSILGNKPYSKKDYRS
Structure (SMILES),cell count [1],inhibition [1],inhibition of aggregation [2],nuclei count [2] [%],inhibition [3],nuclei count [3] [%],fluorescence slope [4],NADPH fluorescence slope [5],fluorescence slope [6],inhibition [7],inhibition [8]
CCOC(=O)c1oc2ccccc2c1CSc1nnnn1-c1ccc(OC)cc1,381,-7.7% (inactive),6.8% (inactive),95.4,-102% (inactive),110,-0.54 (inactive),-4.1e-05 (inactive),0.00514 (inactive),25.7% (inactive),30.2% (inactive)
Cc1cccc(N2CCN(C(=O)Cn3ccc4ccccc4c3=O)CC2)c1C,340,11% (inactive),3.8% (inactive),95.6,-4.9% (inactive),94,-0.568 (inactive),2.6e-06 (inactive),0.00591 (inactive),-3.75% (inactive),-30.8% (inactive)
CCC(Sc1ccc2nnc(-c3ccc(F)cc3)n2n1)C(=O)OC (stereo not drawn),562,-16.6% (inactive),25.1% (inactive),117,-73.4% (inactive),117,-0.185 (inactive),-7e-06 (inactive),0.00751 (inactive),17.3% (inactive),19.1% (inactive)
O=C(Nc1ccccc1)N(CCN1CCOCC1)Cc1ccccc1F,665,-4.1% (inactive),-16.2% (inactive),101,-68% (inactive),96.7,-0.61 (inactive),1.5e-05 (inactive),0.00376 (inactive),-14.2% (inactive),-15.8% (inactive)
COc1ccccc1N1CCN(C(=O)CCNS(=O)(=O)c2ccc3c(c2)CCC(=O)N3)CC1,556,-18.8% (inactive),-1.4% (inactive),123,-31.1% (inactive),102,-0.39 (inactive),-1.7e-05 (inactive),0.00579 (inactive),5.92% (inactive),13.8% (inactive)
Cc1ccc(/C(O)=C2\C(=O)C(=O)N(CCCN(C)C)C2c2ccccn2)cc1 (stereo not drawn),536,0.9% (inactive),-3.7% (inactive),98.9,-53.4% (inactive),132,-0.514 (inactive),-0.000162 (inactive),0.00375 (inactive),16.3% (inactive),8.71% (inactive)
COc1ccc2c(C(F)(F)F)cc(=O)oc2c1C,701,-1.8% (inactive),0.8% (inactive),99.9,-97% (inactive),111,-0.428 (inactive),1.9e-05 (inactive),0.00456 (inactive),17% (inactive),11.3% (inactive)
Cc1nc2c(=O)oc3ccccc3c2n1-c1ccccc1,579,2.9% (inactive),30.6% (inactive),90.3,33% (inactive),30.7,-0.519 (inactive),-3.7e-05 (inactive),0.0052 (inactive),12.7% (inactive),23.7% (inactive)
CC(=O)c1c(NCCc2ccccc2)cc(C)oc1=O,577,8.2% (inactive),8.3% (inactive),104,-32.4% (inactive),106,-0.259 (inactive),-2.2e-05 (inactive),0.00739 (inactive),-1.27% (inactive),11% (inactive)
Cc1cc(NC(=O)COc2cccc3cccnc23)no1,465,2% (inactive),11.9% (inactive),103,-67.8% (inactive),106,-0.385 (inactive),-2.5e-05 (inactive),0.00637 (inactive),-7.48% (inactive),-15.6% (inactive)
CN(C)C(=O)CSc1nnc([C@H](Cc2c[nH]c3ccccc23)NC(=O)OC(C)(C)C)o1,375,2.2% (inactive),-9.3% (inactive),108,-35.8% (inactive),112,-0.634 (inactive),-2.1e-05 (inactive),0.00313 (inactive),18.2% (inactive),23.4% (inactive)
Cc1ccc(-n2nnnc2SCC(=O)N2CCN(C(=O)c3ccco3)CC2)c(C)c1,731,-4.4% (inactive),27.6% (inactive),91,-5.5% (inactive),109,-0.568 (inactive),-5.4e-05 (inactive),0.00555 (inactive),1.61% (inactive),10.6% (inactive)
Cc1nn(-c2nc3ccccc3[nH]2)c(N)c1-c1ccccc1,666,-7.5% (inactive),-12.6% (inactive),110,-105% (inactive),110,-0.47 (inactive),-2.8e-06 (inactive),0.00573 (inactive),-38.3% (inactive),-134% (inactive)
CCn1c(C)nc2cc(C(=O)OC(C(F)(F)C(F)F)C(F)(F)C(F)F)ccc21,358,6% (inactive),12.2% (inactive),91.2,-20.9% (inactive),93.6,-0.557 (inactive),-2.6e-05 (inactive),0.00666 (inactive),7.52% (inactive),-180% (inactive)
C=CCn1c(Cc2csc(N)n2)nnc1SCC(=O)OCC,313,-3.5% (inactive),18.2% (inactive),86.3,25.2% (inactive),77.4,-0.48 (inactive),-2.5e-05 (inactive),0.00546 (inactive),4.87% (inactive),10% (inactive)
CCOC(=O)CSc1nnc(-c2ccc(S(=O)(=O)N3CCOCC3)cc2)n1-c1ccccc1,193,-21.3% (inactive),-7.9% (inactive),88.6,-19.3% (inactive),94.3,-0.486 (inactive),-3.1e-05 (inactive),0.00502 (inactive),10.2% (inactive),17.7% (inactive)
COc1ccc(Cc2nn3c(-c4cc(OC)c(OC)c(OC)c4)nnc3s2)cc1,552,7.6% (inactive),17.4% (inactive),95.1,20.8% (inactive),103,-0.254 (inactive),-2.7e-05 (inactive),0.00585 (inactive),14.7% (inactive),-1.58% (inactive)
COc1ccccc1NC(=O)N1CCN(c2cccc(C(F)(F)F)c2)CC1,380,4.7% (inactive),12.5% (inactive),107,-103% (inactive),118,-0.27 (inactive),-2.7e-05 (inactive),0.00535 (inactive),-10.2% (inactive),-42% (inactive)
CCCCCn1c(CN(C)Cc2ccccc2)nc2c1c(=O)n(C)c(=O)n2C,529,-12.2% (inactive),-2% (inactive),86.5,-110% (inactive),110,-0.46 (inactive),-9.4e-05 (inactive),0.00453 (inactive),18.2% (inactive),-3.26% (inactive)
CCOc1ccc(C(=O)N(Cc2ccc(N(C)C)cc2)C2CCS(=O)(=O)C2)cc1 (stereo not drawn),249,-12.2% (inactive),2.5% (inactive),75,-56.2% (inactive),96.7,-0.618 (inactive),-3.1e-05 (inactive),0.00328 (inactive),19.7% (inactive),23.5% (inactive)
COc1cc(NC(=O)C2CC(c3cccc(OC)c3OC)=NO2)cc(OC)c1OC (stereo not drawn),711,-12.2% (inactive),-18.4% (inactive),76.9,-176% (inactive),104,-0.573 (inactive),2.2e-05 (inactive),0.0048 (inactive),17.4% (inactive),-1.09% (inactive)
CC(C)(C)C(=O)Cn1c(=N)n(Cc2ccccc2)c2ccccc21,394,6.1% (inactive),8.9% (inactive),99.1,20.9% (inactive),96,-0.409 (inactive),4.3e-05 (inactive),0.00407 (inactive),20% (inactive),17.2% (inactive)
Cc1[nH]c2ccccc2c(=O)c1CN(C)Cc1ccccc1,270,2.9% (inactive),13.3% (inactive),97.7,-124% (inactive),117,-0.58 (inactive),2e-05 (inactive),0.00538 (inactive),-21% (inactive),-31.5% (inactive)
Cc1cc(C)n(Cc2nc3ccccc3n2C)n1,451,7% (inactive),4% (inactive),100,-24.9% (inactive),119,-0.577 (inactive),-3.2e-05 (inactive),0.0071 (inactive),4.33% (inactive),36.3% (inactive)
Cc1ccc(-c2cc(C(F)F)nc(N3CCC(C)CC3)n2)cc1,653,-35.4% (inactive),-11.6% (inactive),102,-81.9% (inactive),117,-0.432 (inactive),-1.2e-05 (inactive),0.00777 (inactive),4.72% (inactive),-1.99% (inactive)
CCC(C)(C)NC(=O)C(OC(=O)c1ccco1)c1ccccc1OC (stereo not drawn),610,-6.2% (inactive),11% (inactive),87.5,-4.1% (inactive),107,-0.248 (inactive),3.7e-06 (inactive),0.00739 (inactive),0.26% (inactive),8.58% (inactive)
CCN(c1ccc(OC)cc1)S(=O)(=O)c1ccc2c(c1)CCN2C(=O)CCC(=O)O,625,8.3% (inactive),-38.2% (inactive),92.1,-35.6% (inactive),115,-0.454 (inactive),2.3e-05 (inactive),0.00631 (inactive),14.1% (inactive),20.9% (inactive)
COCC(=O)NC(c1ccccc1)c1ccccc1,336,9.4% (inactive),4.5% (inactive),100,-13.4% (inactive),122,-0.561 (inactive),-7e-05 (inactive),0.00683 (inactive),14.6% (inactive),19.5% (inactive)
